Screens deposited in PubChem by The Scripps Research Institute Molecular Screening Center.
This is a sample that favours compounds with a hit; in the whole collection about 3.2% have one here.
HTRA1 inhibitor = HTRA1 (human) protease inhibition. Q92743. recombinant HTRA1, FP-rhodamine activity-based probe, fluorescence polarization. inhibition, % at 5.96 µM. 340,000 tested, 0.5% active; in the data active = inhibition above about 36%
PRMT1 FP inh = inhibitors of human PRMT1; Q99873; recombinant PRMT1, activity-based probe fluorescence polarization; inhibition, % at 2.79 µM; 370,000 tested, 1.3% active;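 active = inhibition above about 21% made by adding two undisclosed values, limit read from the data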
mABHD4 FP = ABHD4 (mouse) inhibition, primary FP screen; Q8VD66; purified mABHD4, FP-Rh probe fluorescence polarization; inhibition, % at 8.92 µM; 370,000 tested, 0.54% active;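 active = inhibition exceeding the mean over every tested compound plus 3 SD, cut at about 30% in these data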
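Test system: mABHD4 protein; Read-out basis: % inhibition; Incubation: 45 min + 60 min at 25 °C; Repeats: single replicate; Technique: fluorescence polarization with parallel and perpendicular emission, 525/598 nm; Compound: 8.92 µM, single dose; Benchmarks: full inhibition S159A mutant plus DMSO, zero as sample-well median.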
DAGLB inh = diacylglycerol lipase beta (human) inhibition; 340,000 tested, 0.059% active; AID 504411; HEK293T DAGLB membrane lysate, EnzChek fluorogenic substrate; inhibition, % at 5.17 µM; in the data active = inhibition above about 34%
Target sequence (Q8NCG7 whole entry, looked up): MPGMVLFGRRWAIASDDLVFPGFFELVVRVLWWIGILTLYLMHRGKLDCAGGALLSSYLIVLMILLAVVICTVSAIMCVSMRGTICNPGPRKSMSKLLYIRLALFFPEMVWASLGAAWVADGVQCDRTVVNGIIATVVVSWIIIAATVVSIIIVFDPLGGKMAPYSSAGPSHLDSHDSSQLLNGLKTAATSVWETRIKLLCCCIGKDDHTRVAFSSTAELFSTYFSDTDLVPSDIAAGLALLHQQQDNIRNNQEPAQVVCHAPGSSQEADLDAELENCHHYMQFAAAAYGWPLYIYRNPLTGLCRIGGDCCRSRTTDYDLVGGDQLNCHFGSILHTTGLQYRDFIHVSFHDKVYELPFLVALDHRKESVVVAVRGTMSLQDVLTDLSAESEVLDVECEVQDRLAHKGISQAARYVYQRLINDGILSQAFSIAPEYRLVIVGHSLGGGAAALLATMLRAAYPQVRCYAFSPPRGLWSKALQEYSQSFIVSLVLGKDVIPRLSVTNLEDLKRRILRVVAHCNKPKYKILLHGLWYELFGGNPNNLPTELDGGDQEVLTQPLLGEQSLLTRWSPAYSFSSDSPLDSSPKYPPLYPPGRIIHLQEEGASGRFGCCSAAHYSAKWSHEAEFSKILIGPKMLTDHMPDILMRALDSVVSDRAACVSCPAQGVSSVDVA
LEDGF integ inh = blocks HIV-1 LEDGF/p75-dependent DNA integration. TR-FRET IN-LEDGF/p75 DNA integration, Eu/Cy5. inhibition, % at 3.7 µM. 370,000 tested, 0.64% active;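 active = inhibition above the screen-wide mean plus 3 SD, cut at about 13% in these data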;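 note: signal is the Cy5 over europium emission ratio at 671 and 618 nm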
rCAG RNA binder = binds r(CAG) RNA repeats | r(CAG) RNA repeat, TO-PRO-1 dye displacement fluorescence | inhibition, % at 3 µM | 370,000 tested, 1.3% active;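 active = inhibition above the plate cutoff, the mean of all test compounds on that plate plus 3 SD, cut at about 35% in these data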;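 note: higher means more dye released from RNA so lower well fluorescence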
PRMT1 confirm = PRMT1 (human) inhibition, FP confirmation; shares compounds with PRMT1 FP inh; inhibition, % at 2.79 µM; recombinant His-PRMT1, activity-based probe fluorescence polarization; 3,300 tested, 42% active;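 active = mean inhibition across replicates above the hit cutoff derived for the earlier primary screen, cut at about 22% in these data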
ABHD4 confirm = confirmation of mouse ABHD4 inhibitors. shares compounds with mABHD4 FP. purified mABHD4, FP-Rh probe fluorescence polarization. 1,800 tested, 55% active. inhibition, % at 8.92 µM;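 active = mean inhibition across replicates above the hit cutoff set in the primary screen, cut at about 30% in these data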
IN multimer up = counter-screen for LEDGF/p75 integration inhibitors: HIV-1 integrase multimerization activators; 2,000 tested, 17% active; activation, % at 7.7 µM; TR-FRET HIV-1 integrase multimerization, biochemical; AID 1053131; shares compounds with LEDGF integ inh; in the data active = activation above about 8.9%
TR-FRET interf = counter-screen for LEDGF/p75 integration inhibitors: TR-FRET optical interference; inhibition, % at 7.7 µM; TR-FRET optical interference counterscreen, HIV-1 IN multimerization; 2,000 tested, under 10 active; shares compounds with LEDGF integ inh;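 active = inhibition above the mean over all tested compounds plus 3 SD, which no compound reached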
LEDGF integ conf = confirmation of HIV-1 LEDGF/p75-dependent integration inhibitors; shares compounds with LEDGF integ inh; 2,000 tested, 36% active; inhibition, % at 3.7 µM; TR-FRET LEDGF/p75-dependent HIV-1 integration, biochemical; in the data active = inhibition above about 14%
A number is an active result.

How did Cc1ccc(S(=O)(=O)c2c(N)n(CCCO)c3nc4ccccc4nc23)cc1 do in these assays?
HTRA1 inhibitor: inactive; PRMT1 FP inh: inactive; mABHD4 FP: inactive; DAGLB inh: inactive; LEDGF integ inh: inactive; rCAG RNA binder: inactive

What do the screens show for `CC(C)CCC1(C)NC(=O)N(CC(=O)NCC(=O)Nc2ccc(F)c(F)c2F)C1=O` (configuration not stated)?
HTRA1 inhibitor: inactive; PRMT1 FP inh: inactive; mABHD4 FP: inactive; DAGLB inh: inactive; LEDGF integ inh: inactive; rCAG RNA binder: inactive

What do the screens show for `Cc1ccc(N2C(=O)N3[C@H](c4ccc(F)cc4)[C@@H]4C(=O)N(C5CCCCC5)C(=O)[C@@H]4[C@]3(Cc3ccccc3)C2=O)cc1`?
HTRA1 inhibitor: inactive; PRMT1 FP inh: inactive; mABHD4 FP: inactive; DAGLB inh: inactive; LEDGF integ inh: inactive; rCAG RNA binder: inactive

Results for COc1ccc(CNC(=O)/C(C#N)=C2\N=C(NC(=O)c3cccs3)c3ccccc32)cc1 ?
HTRA1 inhibitor: inactive; PRMT1 FP inh: inactive; mABHD4 FP: inactive; DAGLB inh: inactive; LEDGF integ inh: inactive; rCAG RNA binder: inactive

What do the screens show for `Cc1ccc(NC(=O)CSc2nnc(-c3ccco3)c(-c3ccco3)n2)cc1`?
HTRA1 inhibitor: inactive; PRMT1 FP inh: 37; mABHD4 FP: 41; DAGLB inh: inactive; LEDGF integ inh: 25; rCAG RNA binder: 41; PRMT1 confirm: 77; ABHD4 confirm: 36; IN multimer up: inactive; TR-FRET interf: inactive; LEDGF integ conf: 28

What do the screens show for `O=C(CC(Nc1ccccc1)C(=O)O)c1ccccc1` (configuration not stated)?
HTRA1 inhibitor: inactive; PRMT1 FP inh: inactive; mABHD4 FP: inactive; DAGLB inh: inactive; LEDGF integ inh: inactive; rCAG RNA binder: inactive

How did O=C(/C=C/NCc1cccnc1)C(F)(F)C(F)(F)F do in these assays?
HTRA1 inhibitor: inactive; PRMT1 FP inh: inactive; mABHD4 FP: inactive; DAGLB inh: inactive; LEDGF integ inh: inactive; rCAG RNA binder: inactive

Results for CCCC[C@@H]1Cc2[nH][nH]c(=O)c2[C@H](c2cccc3ccccc23)O1 ?
PRMT1 FP inh: inactive; mABHD4 FP: inactive; LEDGF integ inh: inactive; rCAG RNA binder: inactive

Results for O=C1SC(SCc2ccccc2)=N/C1=C\c1ccco1 ?
HTRA1 inhibitor: inactive; PRMT1 FP inh: 42; mABHD4 FP: 30; DAGLB inh: inactive; LEDGF integ inh: 26; rCAG RNA binder: inactive; PRMT1 confirm: inactive; ABHD4 confirm: inactive; IN multimer up: inactive; TR-FRET interf: inactive; LEDGF integ conf: inactive

What do the screens show for `COC(=O)c1cccc(NC(=O)CN2C(=O)C3CCCCC3C2=O)c1` (configuration not stated)?
HTRA1 inhibitor: inactive; PRMT1 FP inh: inactive; mABHD4 FP: inactive; DAGLB inh: inactive; LEDGF integ inh: inactive; rCAG RNA binder: inactive

What do the screens show for `O=C(c1ccc2nc(-c3ccco3)c(-c3ccco3)nc2c1)N1CCN(c2ccccc2)CC1`?
HTRA1 inhibitor: inactive; PRMT1 FP inh: 54; mABHD4 FP: 32; DAGLB inh: inactive; LEDGF integ inh: 39; rCAG RNA binder: inactive; PRMT1 confirm: inactive; ABHD4 confirm: inactive; IN multimer up: inactive; TR-FRET interf: inactive; LEDGF integ conf: 14

Results for CSC1=N/C(=C\c2ccc(C)o2)C(=O)S1 ?
HTRA1 inhibitor: inactive; PRMT1 FP inh: 31; mABHD4 FP: inactive; DAGLB inh: inactive; LEDGF integ inh: 14; rCAG RNA binder: inactive; PRMT1 confirm: inactive; IN multimer up: inactive; TR-FRET interf: inactive; LEDGF integ conf: inactive

What do the screens show for `NC(=S)NN=Cc1ccc(-c2ccc(S(=O)(=O)Nc3ncccn3)cc2)o1`?
HTRA1 inhibitor: inactive; PRMT1 FP inh: 32; mABHD4 FP: inactive; DAGLB inh: inactive; LEDGF integ inh: 15; rCAG RNA binder: inactive; PRMT1 confirm: inactive; IN multimer up: inactive; TR-FRET interf: inactive; LEDGF integ conf: 34

Results for CCCCNC(=O)c1sc(=S)n2c1[nH]c(=O)c1ccc(C(=O)NCCc3ccc(OC)c(OC)c3)cc12 ?
HTRA1 inhibitor: inactive; DAGLB inh: inactive

What do the screens show for `O=C(N/N=C/C=C\c1ccco1)c1cccs1`?
PRMT1 FP inh: 33; mABHD4 FP: inactive; LEDGF integ inh: 15; rCAG RNA binder: inactive; PRMT1 confirm: 23; IN multimer up: inactive; TR-FRET interf: inactive; LEDGF integ conf: 20

How did Nc1c(C(=O)N/N=C/c2cccnc2)oc2nc(-c3ccco3)cc(-c3ccco3)c12 do in these assays?
PRMT1 FP inh: 46; mABHD4 FP: inactive; LEDGF integ inh: 53; rCAG RNA binder: inactive; PRMT1 confirm: inactive; IN multimer up: 40; TR-FRET interf: inactive; LEDGF integ conf: 91

Results for COC(=O)CSc1nnc2cc(C)c3ccccc3n12 ?
HTRA1 inhibitor: inactive; PRMT1 FP inh: inactive; mABHD4 FP: inactive; DAGLB inh: inactive; LEDGF integ inh: inactive; rCAG RNA binder: inactive

Results for N#Cc1cc2c(=O)n3ccccc3nc2n(Cc2ccco2)c1=NC(=O)c1ccco1 ?
HTRA1 inhibitor: inactive; PRMT1 FP inh: 32; mABHD4 FP: inactive; DAGLB inh: inactive; LEDGF integ inh: 30; rCAG RNA binder: inactive; PRMT1 confirm: inactive; IN multimer up: inactive; TR-FRET interf: inactive; LEDGF integ conf: inactive

What do the screens show for `O=C(COC(=O)c1ccc(Cl)nc1)Nc1ccc(N2CCOCC2)cc1`?
HTRA1 inhibitor: inactive; PRMT1 FP inh: inactive; mABHD4 FP: inactive; DAGLB inh: inactive; LEDGF integ inh: inactive; rCAG RNA binder: inactive

How did O=C(CSc1nnc(COc2ccccc2)n1Cc1ccco1)NCc1ccco1 do in these assays?
HTRA1 inhibitor: inactive; PRMT1 FP inh: 29; mABHD4 FP: inactive; DAGLB inh: inactive; LEDGF integ inh: 28; rCAG RNA binder: inactive; PRMT1 confirm: inactive; IN multimer up: inactive; TR-FRET interf: inactive; LEDGF integ conf: 19

Results for O=C(NCC1CCCO1)c1ccc(NC(=O)c2cccc(Cl)c2)cc1 (configuration not stated) ?
HTRA1 inhibitor: inactive; PRMT1 FP inh: inactive; mABHD4 FP: inactive; DAGLB inh: inactive; LEDGF integ inh: inactive; rCAG RNA binder: inactive

How did CCN(CC)CCCNc1ccc2ncn3c4ccc(O)cc4c(=O)c1c23 do in these assays?
HTRA1 inhibitor: inactive; PRMT1 FP inh: 116; mABHD4 FP: inactive; DAGLB inh: inactive; LEDGF integ inh: 36; rCAG RNA binder: inactive; PRMT1 confirm: 133; IN multimer up: 20; TR-FRET interf: inactive; LEDGF integ conf: 14
